From ChEMBL document CHEMBL3351667, “A chemical tuned strategy to develop novel irreversible EGFR-TK inhibitors with improved safety and pharmacokinetic profiles” (J Med Chem, 2014)
Values belong to the molecule of their own block, whether it stands above or below them.

Experiments:
[1] = molecular target: Epidermal growth factor receptor (Homo sapiens, UniProt P00533, T790M); format: protein assay
A-431 = test: cells; format: functional, cell-based; conditions: Homo sapiens, A-431, 48 h
hERG (KCNH2) [2] = molecular target: T1, hERG (KCNH2) (Homo sapiens, UniProt Q12809); test: Inhibition of human ERG assessed as reduction in channel currents at 1 uM
hERG (KCNH2) [3] = molecular target: T1, hERG (KCNH2); test: Inhibition of human ERG assessed as reduction in channel currents at 10 uM
[4] = molecular target: Receptor tyrosine-protein kinase erbB-2 (Homo sapiens, UniProt P04626); test: Inhibition of wild type HER2 (unknown origin) incubated for 5 mins by HTRF assay
NCI-H1975 [5] = test: cells; format: functional, cell-based; conditions: Homo sapiens, NCI-H1975, 48 h
[6] = molecular target: Epidermal growth factor receptor (Homo sapiens, UniProt P00533);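 also: inhibition of wild-type EGFR read out by HTRF, with a 5 min incubation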
[7] = Intrinsic clearance in human liver microsomes assessed per mg protein at 1 uM in presence of NADPH after 0.5 to 30 mins by LC/MS/MS method; format: ADME; conditions: read-out: CLH
Cytochrome P450 3A4 = Cytochrome P450 3A4 (Homo sapiens, UniProt P08684); test: Inhibition of CYP3A4 in human hepatic microsomes after 20 mins by LC/MS/MS method; format: ADME, Liver
Mus musculus = test: Apparent volume of distribution in BALB/c mouse at 10 mg/kg, po after 24 hrs by LC/MS/MS method; format: ADME, organism-based; set-up: dose 10 mg/kg, route oral; conditions: in vivo
[8] = Intrinsic clearance in mouse liver microsomes assessed per mg protein at 1 uM in presence of NADPH after 0.5 to 30 mins by LC/MS/MS method; format: ADME; conditions: read-out: CLH
Cytochrome P450 1A2 = molecular target: T2, Cytochrome P450 1A2 (Homo sapiens, UniProt P05177); test: Inhibition of CYP1A2 in human hepatic microsomes after 20 mins by LC/MS/MS method; format: ADME, Liver
T2 sequence (P05177 whole entry): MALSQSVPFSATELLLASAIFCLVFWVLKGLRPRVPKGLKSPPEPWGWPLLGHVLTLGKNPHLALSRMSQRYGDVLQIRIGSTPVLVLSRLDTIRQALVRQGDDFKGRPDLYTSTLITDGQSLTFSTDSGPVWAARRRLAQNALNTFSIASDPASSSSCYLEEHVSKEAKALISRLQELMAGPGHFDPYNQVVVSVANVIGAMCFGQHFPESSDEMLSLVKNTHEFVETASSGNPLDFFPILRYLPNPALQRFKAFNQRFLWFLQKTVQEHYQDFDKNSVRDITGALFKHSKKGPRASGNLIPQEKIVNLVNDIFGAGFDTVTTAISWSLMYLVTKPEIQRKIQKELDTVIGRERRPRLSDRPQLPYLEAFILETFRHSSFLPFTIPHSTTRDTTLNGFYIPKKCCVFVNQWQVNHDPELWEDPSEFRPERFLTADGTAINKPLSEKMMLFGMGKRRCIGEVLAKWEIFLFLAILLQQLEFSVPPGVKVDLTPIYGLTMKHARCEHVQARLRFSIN

Cytochrome P450 2C9 = Cytochrome P450 2C9 (Homo sapiens, UniProt P11712); test: Inhibition of CYP2C9 in human hepatic microsomes after 20 mins by LC/MS/MS method; format: ADME, Liver
NCI-H1975 [9] = test: Antitumor activity against human NCI-H1975 cells xenografted in nude mouse assessed as reduction in tumor growth at 15 to 60 mg/kg/day, ig relative to untreated control; format: functional, organism-based
[10] = Intrinsic clearance in monkey liver microsomes assessed per mg protein at 1 uM in presence of NADPH after 0.5 to 30 mins by LC/MS/MS method; format: ADME, Macaca mulatta; conditions: rhesus monkey, read-out: CLH
Cytochrome P450 2C19 = Cytochrome P450 2C19 (Homo sapiens, UniProt P33261); test: Inhibition of CYP2C19 in human hepatic microsomes after 20 mins by LC/MS/MS method; format: ADME, Liver
[11] = Ratio of drug level in brain to plasma in BALB/c mouse at 30 mg/kg, po after 6 hrs by LC/MS/MS method; format: ADME, organism-based; set-up: dose 30 mg/kg, route oral; conditions: read-out: BPR
Procedure, shortened: (§1)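 BALB/c mice received a single oral dose of 30 mg/kg. Drug concentrations in lung, brain and plasma were measured at multiple time points over 6 h. Mean tissue levels are expressed as a lung/plasma/brain ratio, with plasma set to 1.0.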

[12] = Ratio of drug level in lung to plasma in BALB/c mouse at 30 mg/kg, po after 6 hrs by LC/MS/MS method; format: ADME, organism-based; set-up: dose 30 mg/kg, route oral
Procedure, shortened: as §1

[13] = Cmax in BALB/c mouse at 10 mg/kg, po after 24 hrs by LC/MS/MS method; format: ADME, organism-based; set-up: dose 10 mg/kg, route oral; conditions: in vivo
NCI-H1975 [14] = test: Antitumor activity against human NCI-H1975 cells xenografted in nude mouse assessed as reduction in tumor growth at 60 mg/kg/day, ig relative to untreated control; format: functional; conditions: route intragastric
[15] = Intrinsic clearance in rat liver microsomes assessed per mg protein at 1 uM in presence of NADPH after 0.5 to 30 mins by LC/MS/MS method; format: ADME; conditions: read-out: CLH
[16] = Oral bioavailability in BALB/c mouse at 10 mg/kg after 24 hrs by LC/MS/MS method; format: ADME, organism-based; conditions: in vivo
NCI-H1975 [17] = test: Antitumor activity against human NCI-H1975 cells xenografted in nude mouse assessed as reduction in tumor growth at 15 mg/kg/day, ig relative to untreated control; format: functional; conditions: route intragastric
Cytochrome P450 2D6 = Cytochrome P450 2D6 (Homo sapiens, UniProt P10635); test: Inhibition of CYP2D6 in human hepatic microsomes after 20 mins by LC/MS/MS method; format: ADME, Liver
NCI-H1975 [18] = test: Toxicity in human NCI-H1975 cells xenografted nude mouse assessed as induction of mortality at 30 mg/kg/day, ig; format: organism-based; set-up: route intragastric; conditions: in vivo, po
Procedure, shortened: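 H1975 NSCLC xenografts set up by subcutaneous inoculation of 3.0 × 10⁷ cells into nude mice. Dosing began at mean tumour size 50−150 mm³. Randomised mice received compound by ig gavage […] for 9 days. Vehicle control was 0.5% CMC-Na + 0.4% Tween80 at 10 mL/kg. Mortality and body weight were monitored during treatment.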

[19] = Apparent clearance in BALB/c mouse at 10 mg/kg, po after 24 hrs by LC/MS/MS method; format: ADME, organism-based; set-up: dose 10 mg/kg, route oral; conditions: BALB/c, in vivo, read-out: CL(app)
SW-620 = test: Growth inhibition of human SW620 cells at 5 uM; format: functional; conditions: read-out: GI
NCI-H1975 [20] = test: Antitumor activity against human NCI-H1975 cells xenografted in nude mouse assessed as reduction in tumor growth at 30 mg/kg/day, ig relative to untreated control; format: functional; conditions: route intragastric
[21] = Intrinsic clearance in dog liver microsomes assessed per mg protein at 1 uM in presence of NADPH after 0.5 to 30 mins by LC/MS/MS method; format: ADME, Canis lupus familiaris; conditions: read-out: CLH
[22] = AUC (0 to infinity) in BALB/c mouse at 10 mg/kg, po after 24 hrs by LC/MS/MS method; format: ADME, organism-based, Plasma; set-up: dose 10 mg/kg, route oral, time infinity; conditions: BALB/c, plasma

Chain of Receptor tyrosine-protein kinase erbB-2 (P04626 whole entry): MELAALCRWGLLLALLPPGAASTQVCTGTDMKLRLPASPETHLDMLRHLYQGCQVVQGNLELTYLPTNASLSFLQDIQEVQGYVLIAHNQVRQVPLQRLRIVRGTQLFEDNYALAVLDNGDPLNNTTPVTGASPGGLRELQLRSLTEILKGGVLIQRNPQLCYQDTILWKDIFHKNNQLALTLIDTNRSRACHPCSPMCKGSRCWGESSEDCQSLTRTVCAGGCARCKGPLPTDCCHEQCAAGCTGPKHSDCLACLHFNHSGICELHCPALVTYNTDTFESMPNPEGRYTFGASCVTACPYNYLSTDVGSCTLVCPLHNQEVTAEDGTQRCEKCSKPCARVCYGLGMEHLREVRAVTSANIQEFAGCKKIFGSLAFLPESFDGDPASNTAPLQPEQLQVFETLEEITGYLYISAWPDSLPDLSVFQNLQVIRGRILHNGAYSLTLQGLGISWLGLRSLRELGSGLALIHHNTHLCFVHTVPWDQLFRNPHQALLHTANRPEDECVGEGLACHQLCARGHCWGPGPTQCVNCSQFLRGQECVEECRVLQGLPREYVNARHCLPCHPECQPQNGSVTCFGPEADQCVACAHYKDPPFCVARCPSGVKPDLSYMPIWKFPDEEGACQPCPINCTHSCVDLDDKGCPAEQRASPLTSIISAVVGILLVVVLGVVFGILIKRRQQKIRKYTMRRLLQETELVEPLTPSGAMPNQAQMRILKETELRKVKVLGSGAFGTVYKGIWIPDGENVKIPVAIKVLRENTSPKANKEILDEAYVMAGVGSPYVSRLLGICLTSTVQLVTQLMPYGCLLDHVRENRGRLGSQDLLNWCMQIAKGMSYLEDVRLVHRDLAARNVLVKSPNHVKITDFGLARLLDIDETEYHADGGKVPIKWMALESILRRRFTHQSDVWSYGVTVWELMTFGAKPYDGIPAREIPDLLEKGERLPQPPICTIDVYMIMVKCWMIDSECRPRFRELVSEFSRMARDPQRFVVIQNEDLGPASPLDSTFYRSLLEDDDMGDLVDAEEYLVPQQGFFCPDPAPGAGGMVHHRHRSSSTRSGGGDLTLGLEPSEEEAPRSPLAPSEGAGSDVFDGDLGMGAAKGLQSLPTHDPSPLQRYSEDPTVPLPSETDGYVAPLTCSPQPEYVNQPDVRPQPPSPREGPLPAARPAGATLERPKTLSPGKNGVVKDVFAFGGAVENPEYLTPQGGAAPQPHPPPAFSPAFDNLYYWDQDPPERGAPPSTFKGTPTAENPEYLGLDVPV
T1 sequence (Q12809 whole entry): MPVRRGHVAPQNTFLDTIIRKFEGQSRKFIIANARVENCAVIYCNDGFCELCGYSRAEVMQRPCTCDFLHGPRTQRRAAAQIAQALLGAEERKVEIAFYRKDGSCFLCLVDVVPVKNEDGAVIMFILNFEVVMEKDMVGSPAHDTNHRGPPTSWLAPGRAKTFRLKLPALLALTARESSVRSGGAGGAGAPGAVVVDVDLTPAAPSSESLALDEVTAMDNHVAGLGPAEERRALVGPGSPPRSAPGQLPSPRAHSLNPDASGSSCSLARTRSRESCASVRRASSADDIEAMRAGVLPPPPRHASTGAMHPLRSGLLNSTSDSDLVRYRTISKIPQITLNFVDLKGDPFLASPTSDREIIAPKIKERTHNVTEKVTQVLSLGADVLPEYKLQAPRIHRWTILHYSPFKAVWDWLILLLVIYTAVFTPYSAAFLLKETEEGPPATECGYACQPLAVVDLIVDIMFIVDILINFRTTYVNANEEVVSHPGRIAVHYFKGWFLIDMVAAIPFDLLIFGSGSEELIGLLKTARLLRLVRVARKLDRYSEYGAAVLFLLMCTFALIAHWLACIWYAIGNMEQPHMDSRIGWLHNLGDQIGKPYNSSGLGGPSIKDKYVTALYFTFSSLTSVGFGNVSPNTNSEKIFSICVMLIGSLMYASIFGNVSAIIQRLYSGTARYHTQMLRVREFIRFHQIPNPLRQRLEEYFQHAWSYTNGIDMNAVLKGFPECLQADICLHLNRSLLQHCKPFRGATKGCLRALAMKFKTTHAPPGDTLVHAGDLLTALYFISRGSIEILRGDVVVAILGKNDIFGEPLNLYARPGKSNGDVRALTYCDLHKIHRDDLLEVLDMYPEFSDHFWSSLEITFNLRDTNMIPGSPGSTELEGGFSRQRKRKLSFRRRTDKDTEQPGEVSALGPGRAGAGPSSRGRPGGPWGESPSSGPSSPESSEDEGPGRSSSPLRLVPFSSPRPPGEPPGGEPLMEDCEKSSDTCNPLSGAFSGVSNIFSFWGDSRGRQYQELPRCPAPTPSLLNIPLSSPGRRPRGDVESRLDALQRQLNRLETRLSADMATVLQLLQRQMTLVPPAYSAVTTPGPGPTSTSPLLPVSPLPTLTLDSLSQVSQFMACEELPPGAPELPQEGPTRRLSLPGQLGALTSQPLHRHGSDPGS
Chain of Epidermal growth factor receptor (Homo sapiens, UniProt P00533, T790M) (P00533 25-1210 T790M limits assumed): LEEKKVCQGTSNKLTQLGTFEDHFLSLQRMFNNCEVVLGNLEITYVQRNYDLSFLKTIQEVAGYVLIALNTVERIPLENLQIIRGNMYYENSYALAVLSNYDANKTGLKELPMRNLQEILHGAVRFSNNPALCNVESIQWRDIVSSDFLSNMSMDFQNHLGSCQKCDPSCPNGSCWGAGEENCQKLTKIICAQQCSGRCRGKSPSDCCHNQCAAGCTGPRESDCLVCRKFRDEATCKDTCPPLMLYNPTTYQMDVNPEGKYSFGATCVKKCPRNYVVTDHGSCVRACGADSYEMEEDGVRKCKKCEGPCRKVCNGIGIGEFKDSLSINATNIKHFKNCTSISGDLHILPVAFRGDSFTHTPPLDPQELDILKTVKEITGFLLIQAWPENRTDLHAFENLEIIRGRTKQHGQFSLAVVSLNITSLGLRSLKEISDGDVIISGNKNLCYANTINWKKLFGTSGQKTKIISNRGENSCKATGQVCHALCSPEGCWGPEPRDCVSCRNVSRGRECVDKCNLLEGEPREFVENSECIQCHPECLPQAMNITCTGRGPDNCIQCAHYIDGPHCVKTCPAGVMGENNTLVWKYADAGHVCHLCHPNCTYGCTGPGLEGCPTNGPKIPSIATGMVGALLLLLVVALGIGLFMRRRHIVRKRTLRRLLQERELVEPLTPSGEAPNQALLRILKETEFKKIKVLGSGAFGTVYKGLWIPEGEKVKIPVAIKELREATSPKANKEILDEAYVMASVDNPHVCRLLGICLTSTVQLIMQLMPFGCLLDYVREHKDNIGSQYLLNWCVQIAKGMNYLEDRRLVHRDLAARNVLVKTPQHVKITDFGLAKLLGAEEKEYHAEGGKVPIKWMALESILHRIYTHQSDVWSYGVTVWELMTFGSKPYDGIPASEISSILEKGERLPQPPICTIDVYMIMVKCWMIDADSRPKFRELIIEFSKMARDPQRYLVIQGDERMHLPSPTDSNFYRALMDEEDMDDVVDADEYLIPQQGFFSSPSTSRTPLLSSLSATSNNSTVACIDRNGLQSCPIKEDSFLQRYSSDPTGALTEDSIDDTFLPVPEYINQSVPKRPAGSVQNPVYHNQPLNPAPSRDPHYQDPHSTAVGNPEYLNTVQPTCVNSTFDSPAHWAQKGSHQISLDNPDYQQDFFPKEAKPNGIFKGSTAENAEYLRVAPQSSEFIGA
Chain of Epidermal growth factor receptor (Homo sapiens, UniProt P00533) (P00533 whole entry): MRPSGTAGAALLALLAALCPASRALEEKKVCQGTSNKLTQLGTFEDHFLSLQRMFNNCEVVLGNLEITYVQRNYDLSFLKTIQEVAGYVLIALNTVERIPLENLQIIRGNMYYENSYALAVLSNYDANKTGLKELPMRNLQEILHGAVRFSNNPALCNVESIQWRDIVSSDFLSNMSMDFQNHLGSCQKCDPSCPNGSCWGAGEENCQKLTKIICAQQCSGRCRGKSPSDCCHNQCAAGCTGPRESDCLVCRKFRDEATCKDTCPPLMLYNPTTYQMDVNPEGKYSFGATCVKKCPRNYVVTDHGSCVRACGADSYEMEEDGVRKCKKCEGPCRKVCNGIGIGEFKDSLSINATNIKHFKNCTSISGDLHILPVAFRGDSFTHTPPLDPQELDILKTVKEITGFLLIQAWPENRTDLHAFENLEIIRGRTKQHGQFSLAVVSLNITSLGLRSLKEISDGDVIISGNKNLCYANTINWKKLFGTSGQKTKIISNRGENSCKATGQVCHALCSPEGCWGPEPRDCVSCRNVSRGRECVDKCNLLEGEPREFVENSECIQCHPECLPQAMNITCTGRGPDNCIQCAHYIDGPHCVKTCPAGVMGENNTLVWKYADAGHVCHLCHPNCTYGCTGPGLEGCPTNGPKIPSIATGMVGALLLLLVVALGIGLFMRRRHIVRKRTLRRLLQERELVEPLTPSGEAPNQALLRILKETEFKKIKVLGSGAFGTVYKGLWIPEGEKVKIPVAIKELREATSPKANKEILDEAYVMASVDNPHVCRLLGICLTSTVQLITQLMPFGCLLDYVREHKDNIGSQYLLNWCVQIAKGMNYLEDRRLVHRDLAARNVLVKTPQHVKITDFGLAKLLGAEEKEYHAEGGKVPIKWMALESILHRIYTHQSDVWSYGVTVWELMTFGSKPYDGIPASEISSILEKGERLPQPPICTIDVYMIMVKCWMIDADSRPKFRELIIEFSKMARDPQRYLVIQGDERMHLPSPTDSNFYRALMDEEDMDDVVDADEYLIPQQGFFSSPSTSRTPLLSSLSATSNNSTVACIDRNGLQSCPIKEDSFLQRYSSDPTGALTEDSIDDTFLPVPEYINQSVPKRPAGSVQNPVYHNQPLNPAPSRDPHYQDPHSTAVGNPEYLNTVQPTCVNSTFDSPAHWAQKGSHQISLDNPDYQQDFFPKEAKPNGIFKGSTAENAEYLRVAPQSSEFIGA

Structure (SMILES): O=C(Nc1cc2c(Nc3ccc(F)c(Cl)c3)ncnc2cc1O[C@H]1CCOC1)/C(F)=C/CN1CCCCC1
IC50 [1]: 0.0164 µM | IC50 (A-431): 1.56 µM | IC50 [6]: 0.0026 µM | IC50 (NCI-H1975 [5]): 0.29 µM

Structure (SMILES): CN(C)C/C=C(\F)C(=O)Nc1cc2c(Nc3ccc(F)c(Cl)c3)ncnc2cc1O[C@H]1CCOC1
microsomal CLint at 1 µM [7]: 2 µL/min/mg | IC50 [1]: 0.00552 µM | IC50 (Cytochrome P450 3A4): > 10 µM | Vz (Mus musculus): 9.69 L/kg | IC50 (A-431): 0.13 µM | microsomal CLint at 1 µM [8]: 12 µL/min/mg | IC50 (Cytochrome P450 1A2): > 10 µM | IC50 (Cytochrome P450 2C9): > 10 µM | inhibition (NCI-H1975 [9]): Dose-dependent effect | microsomal CLint at 1 µM [10]: 31 µL/min/mg | IC50 (Cytochrome P450 2C19): > 10 µM | Kp at 6 h [11]: 0.79 | Kp at 6 h [12]: 25 | inhibition at 1 µM (hERG (KCNH2) [2]): 0% | Cmax [13]: 940 nM | inhibition at 10 µM (hERG (KCNH2) [3]): 14.8% | T/C (NCI-H1975 [14]): 9.4% | microsomal CLint at 1 µM [15]: 14 µL/min/mg | bioavailability [16]: 84.7% | T/C (NCI-H1975 [17]): 42.5% | IC50 (Cytochrome P450 2D6): > 10 µM | IC50 [4]: 0.149 µM | Activity (NCI-H1975 [18]): Non-toxic | CL/F [19]: 30 mL/min/kg | inhibition of growth at 5 µM (SW-620): 11.5% | T/C (NCI-H1975 [20]): 19.5% | microsomal CLint at 1 µM [21]: 39 µL/min/mg | IC50 (NCI-H1975 [5]): 1.24 µM | AUC(0-inf) [22]: 10.4 µM·h

Structure (SMILES): CCOc1cc2ncnc(Nc3ccc(OCC4CC4)c(Cl)c3)c2cc1NC(=O)/C(F)=C\CN(C)C
IC50 (A-431): 1.34 µM | IC50 [6]: 0.0112 µM | IC50 (NCI-H1975 [5]): 2.98 µM

Structure (SMILES): COc1cc2ncnc(Nc3ccc(F)c(Cl)c3)c2cc1NC(=O)/C(F)=C/CN1CCOCC1
IC50 [1]: 0.0598 µM | IC50 (A-431): 2.63 µM | IC50 [4]: 1.54 µM | IC50 (NCI-H1975 [5]): 2.02 µM

Structure (SMILES): COc1cccc2c1C(=O)c1c(O)c3c(c(O)c1C2=O)C[C@@](O)(C(=O)CO)C[C@@H]3O[C@H]1C[C@H](N)[C@H](O)[C@H](C)O1 [DOXORUBICIN]
inhibition of growth at 5 µM (SW-620): 79.8%

Structure (SMILES): O=C(Nc1cc2c(Nc3ccc(F)c(Cl)c3)ncnc2cc1O[C@H]1CCOC1)/C(F)=C\CN1CCCCC1
IC50 (A-431): 1.8 µM | IC50 [6]: 0.00255 µM | IC50 (NCI-H1975 [5]): 0.71 µM

More lines, in order of falling IC50 (A-431), values ahead:

IC50 (A-431): 10.9 µM | IC50 (NCI-H1975 [5]): 3.01 µM
Structure (SMILES): O=C(Nc1cc2c(Nc3ccc(F)c(Cl)c3)ncnc2cc1O[C@H]1CCOC1)/C(F)=C\CN1CCOCC1

IC50 [1]: 0.0021 µM | IC50 (A-431): 4.02 µM | IC50 [6]: 0.00156 µM | IC50 (NCI-H1975 [5]): 2.06 µM
Structure (SMILES): COc1cc2ncnc(Nc3ccc(OCc4cccc(F)c4)c(Cl)c3)c2cc1NC(=O)/C(F)=C/CN(C)C

IC50 [1]: 0.0258 µM | IC50 (A-431): 3.06 µM | IC50 [4]: 0.0971 µM | IC50 (NCI-H1975 [5]): 1.53 µM
Structure (SMILES): CN(C)C/C=C(/F)C(=O)Nc1cc2c(Nc3ccc(F)c(Cl)c3)ncnc2cc1O[C@H]1CCOC1
inhibition at 1 µM (hERG (KCNH2) [2]): 6.37% | inhibition at 10 µM (hERG (KCNH2) [3]): 39.5%

IC50 [1]: 0.0071 µM | IC50 (A-431): 1.67 µM | IC50 [6]: 0.0045 µM | IC50 (NCI-H1975 [5]): 2.49 µM
Structure (SMILES): CCOc1cc2ncnc(Nc3ccc(Oc4ccc(C)nc4)c(Cl)c3)c2cc1NC(=O)/C(F)=C/CN(C)C

IC50 (A-431): 1.2 µM | IC50 [6]: 0.005 µM | IC50 (NCI-H1975 [5]): 4.1 µM
Structure (SMILES): COc1cc2ncnc(Nc3cccc(Br)c3)c2cc1NC(=O)/C(F)=C\CN(C)C

IC50 (A-431): 0.83 µM | IC50 (NCI-H1975 [5]): 1.11 µM
Structure (SMILES): COc1cc2ncnc(Nc3ccc(F)c(Cl)c3)c2cc1NC(=O)/C(F)=C\CN1CCOCC1
